Test results reported in ChEMBL document CHEMBL4689842, “EUbOPEN Chemogenomics Library wave 1” (2021).

Tested on: HEK-293T
Assay: Multiplex assay against HEK293T;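 for Population Tubulin-Different-Phenotype (%): share of the cells with healthy nuclei that show this phenotype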
Type: toxicity, cell-based
Details: human
How it was run: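 Compound was added to live cells that had been stained at seeding with Hoechst33342, BioTracker Green Microtubule Cytoskeleton Dye, MitoTracker Red and Annexin V Alexa Fluor 680, and imaging followed on a CQ1 microscope at 37°C and 5% CO2. CellPathfinder machine-learning gating divided cells into Hoechst high-intensity objects or normal cells, normal cells into healthy, pyknosed or fragmented nuclei, and pyknosed cells into mitotic or apoptotic. Tubulin, mitochondrial-mass and membrane-permeability phenotypes are per cents of healthy-nucleus cells.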

[1] = 12 h, 1 µM, compound concentration 1 uM, replicate 1
[2] = 12 h, 1 µM, compound concentration 1 uM, replicate 2
[3] = 12 h, 10 µM, compound concentration 10 uM, replicate 1
[4] = 12 h, 10 µM, compound concentration 10 uM, replicate 2
[5] = 24 h, 1 µM, compound concentration 1 uM, replicate 1
[6] = 24 h, 1 µM, compound concentration 1 uM, replicate 2
[7] = 24 h, 10 µM, compound concentration 10 uM, replicate 1
[8] = 24 h, 10 µM, compound concentration 10 uM, replicate 2
[9] = 48 h, 1 µM, compound concentration 1 uM, replicate 1
[10] = 48 h, 1 µM, compound concentration 1 uM, replicate 2
[11] = 48 h, 10 µM, compound concentration 10 uM, replicate 1
[12] = 48 h, 10 µM, compound concentration 10 uM, replicate 2

In the case of `C[C@@H](Oc1cc(-n2cnc3ccc(CN4CCN(C)CC4)cc32)sc1C(N)=O)c1ccccc1C(F)(F)F` [GSK-461364], the “Population Apoptotic (%)” value [1] is reported as 62%, the “Population Fragmented Nuclei (%)” value [1] is reported as 14% and the “Population Healthy Nuclei (%)” value [1] is reported as 19%. The “Population Hoechst High Intensity Objects (%)” value [1] was 17%, the “Population Membrane Permeable-Phenotype (%)” value [1] was 5% and the “Population Mitochondria Different-Phenotype (%)” value [1] was 98%. The “Population Mitotic Cells (%)” value [1] was 37%, the “Population Normal (%)” value [1] was 82% and the “Population Pyknosed Nuclei (%)” value [1] was 65%. The “Population Tubulin-Different-Phenotype (%)” value [1] was 96%, the “Total Cell Count” value [1] was 322 and the “Population Apoptotic (%)” value [2] was 27%. The “Population Fragmented Nuclei (%)” value [2] was 10%, the “Population Healthy Nuclei (%)” value [2] was 33% and the “Population Hoechst High Intensity Objects (%)” value [2] was 4%. For the same compound, the “Population Membrane Permeable-Phenotype (%)” value [2] was 20%, the “Population Mitochondria Different-Phenotype (%)” value [2] was 60% and the “Population Mitotic Cells (%)” value [2] was 72%. The “Population Normal (%)” value [2] was 95%, the “Population Pyknosed Nuclei (%)” value [2] was 56% and the “Population Tubulin-Different-Phenotype (%)” value [2] was 71%. For the same compound, the “Total Cell Count” value [2] was 142, the “Population Apoptotic (%)” value [3] was 80% and the “Population Fragmented Nuclei (%)” value [3] was 16%. The “Population Healthy Nuclei (%)” value [3] was 11%, the “Population Hoechst High Intensity Objects (%)” value [3] was 22% and the “Population Membrane Permeable-Phenotype (%)” value [3] was 7%. For the same compound, the “Population Mitochondria Different-Phenotype (%)” value [3] was 100%, the “Population Mitotic Cells (%)” value [3] was 19% and the “Population Normal (%)” value [3] was 77%. The “Population Pyknosed Nuclei (%)” value [3] was 71%, the “Population Tubulin-Different-Phenotype (%)” value [3] was 74% and the “Total Cell Count” value [3] was 294. The “Population Apoptotic (%)” value [4] was 66%, the “Population Fragmented Nuclei (%)” value [4] was 11% and the “Population Healthy Nuclei (%)” value [4] was 14%. The “Population Hoechst High Intensity Objects (%)” value [4] was 10%, the “Population Membrane Permeable-Phenotype (%)” value [4] was 12% and the “Population Mitochondria Different-Phenotype (%)” value [4] was 75%. For the same compound, the “Population Mitotic Cells (%)” value [4] was 33%, the “Population Normal (%)” value [4] was 89% and the “Population Pyknosed Nuclei (%)” value [4] was 73%. For the same compound, the “Population Tubulin-Different-Phenotype (%)” value [4] was 62%, the “Total Cell Count” value [4] was 187 and the “Population Apoptotic (%)” value [5] was 66%. For the same compound, the “Population Fragmented Nuclei (%)” value [5] was 14%, the “Population Healthy Nuclei (%)” value [5] was 22% and the “Population Hoechst High Intensity Objects (%)” value [5] was 16%. For the same compound, the “Population Membrane Permeable-Phenotype (%)” value [5] was 0%, the “Population Mitochondria Different-Phenotype (%)” value [5] was 98% and the “Population Mitotic Cells (%)” value [5] was 33%. For the same compound, the “Population Normal (%)” value [5] was 83%, the “Population Pyknosed Nuclei (%)” value [5] was 62% and the “Population Tubulin-Different-Phenotype (%)” value [5] was 96%. For the same compound, the “Total Cell Count” value [5] was 321, the “Population Apoptotic (%)” value [6] was 38% and the “Population Fragmented Nuclei (%)” value [6] was 8%. For the same compound, the “Population Healthy Nuclei (%)” value [6] was 43%, the “Population Hoechst High Intensity Objects (%)” value [6] was 3% and the “Population Membrane Permeable-Phenotype (%)” value [6] was 12%. The “Population Mitochondria Different-Phenotype (%)” value [6] was 54%, the “Population Mitotic Cells (%)” value [6] was 61% and the “Population Normal (%)” value [6] was 96%. The “Population Pyknosed Nuclei (%)” value [6] was 47%, the “Population Tubulin-Different-Phenotype (%)” value [6] was 75% and the “Total Cell Count” value [6] was 154. The “Population Apoptotic (%)” value [7] was 81%, the “Population Fragmented Nuclei (%)” value [7] was 26% and the “Population Healthy Nuclei (%)” value [7] was 10%. For the same compound, the “Population Hoechst High Intensity Objects (%)” value [7] was 25%, the “Population Membrane Permeable-Phenotype (%)” value [7] was 4% and the “Population Mitochondria Different-Phenotype (%)” value [7] was 100%. For the same compound, the “Population Mitotic Cells (%)” value [7] was 18%, the “Population Normal (%)” value [7] was 74% and the “Population Pyknosed Nuclei (%)” value [7] was 63%. For the same compound, the “Population Tubulin-Different-Phenotype (%)” value [7] was 45%, the “Total Cell Count” value [7] was 298 and the “Population Apoptotic (%)” value [8] was 86%. The “Population Fragmented Nuclei (%)” value [8] was 12%, the “Population Healthy Nuclei (%)” value [8] was 25% and the “Population Hoechst High Intensity Objects (%)” value [8] was 5%. The “Population Membrane Permeable-Phenotype (%)” value [8] was 0%, the “Population Mitochondria Different-Phenotype (%)” value [8] was 97% and the “Population Mitotic Cells (%)” value [8] was 13%. The “Population Normal (%)” value [8] was 94%, the “Population Pyknosed Nuclei (%)” value [8] was 62% and the “Population Tubulin-Different-Phenotype (%)” value [8] was 63%. The “Total Cell Count” value [8] was 207, the “Population Apoptotic (%)” value [9] was 66% and the “Population Fragmented Nuclei (%)” value [9] was 22%. For the same compound, the “Population Healthy Nuclei (%)” value [9] was 18%, the “Population Hoechst High Intensity Objects (%)” value [9] was 22% and the “Population Membrane Permeable-Phenotype (%)” value [9] was 2%. For the same compound, the “Population Mitochondria Different-Phenotype (%)” value [9] was 95%, the “Population Mitotic Cells (%)” value [9] was 33% and the “Population Normal (%)” value [9] was 77%. For the same compound, the “Population Pyknosed Nuclei (%)” value [9] was 59%, the “Population Tubulin-Different-Phenotype (%)” value [9] was 97% and the “Total Cell Count” value [9] was 325. For the same compound, the “Population Apoptotic (%)” value [10] was 67%, the “Population Fragmented Nuclei (%)” value [10] was 10% and the “Population Healthy Nuclei (%)” value [10] was 60%. For the same compound, the “Population Hoechst High Intensity Objects (%)” value [10] was 2%, the “Population Membrane Permeable-Phenotype (%)” value [10] was 6% and the “Population Mitochondria Different-Phenotype (%)” value [10] was 53%. The “Population Mitotic Cells (%)” value [10] was 32%, the “Population Normal (%)” value [10] was 97% and the “Population Pyknosed Nuclei (%)” value [10] was 28%. For the same compound, the “Population Tubulin-Different-Phenotype (%)” value [10] was 76%, the “Total Cell Count” value [10] was 191 and the “Population Apoptotic (%)” value [11] was 77%. The “Population Fragmented Nuclei (%)” value [11] was 27%, the “Population Healthy Nuclei (%)” value [11] was 4% and the “Population Hoechst High Intensity Objects (%)” value [11] was 26%. The “Population Membrane Permeable-Phenotype (%)” value [11] was 11%, the “Population Mitochondria Different-Phenotype (%)” value [11] was 100% and the “Population Mitotic Cells (%)” value [11] was 22%. For the same compound, the “Population Normal (%)” value [11] was 73%, the “Population Pyknosed Nuclei (%)” value [11] was 68% and the “Population Tubulin-Different-Phenotype (%)” value [11] was 55%. For the same compound, the “Total Cell Count” value [11] was 287, the “Population Apoptotic (%)” value [12] was 79% and the “Population Fragmented Nuclei (%)” value [12] was 12%. For the same compound, the “Population Healthy Nuclei (%)” value [12] was 31%, the “Population Hoechst High Intensity Objects (%)” value [12] was 10% and the “Population Membrane Permeable-Phenotype (%)” value [12] was 0%. The “Population Mitochondria Different-Phenotype (%)” value [12] was 98%, the “Population Mitotic Cells (%)” value [12] was 20% and the “Population Normal (%)” value [12] was 89%. For the same compound, the “Population Pyknosed Nuclei (%)” value [12] was 55%, the “Population Tubulin-Different-Phenotype (%)” value [12] was 56% and the “Total Cell Count” value [12] was 204.
